One data set has as its system THP-1. The data set can be described thus: Inhibition of TNFalpha release from LPS-stimulated human monocyte THP1 cells. Format: functional, cell-based.
In the next data set the test system is Blood. The data set can be described thus: Inhibition of LPS-stimulated TNFalpha release in human whole blood. Format: functional, tissue-based.
A short description of data set [1]: Bioavailability in Sprague-Dawley rat at 1 mg/kg, po. Format: ADME, organism-based. The conditions noted are these: in vivo. The essentials:
(§1)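 Sprague-Dawley rats (male where specified) were dosed orally at 1 mpk, in one case as a 0.5% methylcellulose suspension. Plasma exposure was followed to give oral bioavailability, AUC, C_max and half-life.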

A short description of data set [2]: Cmax in Sprague-Dawley rat at 1 mg/kg, po. Format: ADME, organism-based. Also noted: dose 1 mg/kg, route oral. The following applies: in vivo. Summed up: as §1
Data set [3] concerns Rattus norvegicus. The data set can be described thus: Inhibition of TNFalpha production in rat LPS challenge model at 3 mg/kg, po after 24 hrs. Format: functional.
Data set [4] in a line: Half life in Sprague-Dawley rat at 1 mg/kg, po. Format: ADME, organism-based. More on the design: dose 1 mg/kg, route oral. The following applies: in vivo. Summed up: as §1
The subject of data set [5] is Rattus norvegicus. The data set can be described thus: Reduction of TNFalpha production in rat LPS challenge model at 10 mg/kg, po after 3 hrs. Format: functional. More on the design: scale not given: the % may be the effect or the level left.
Data set [6] in a line: Oral bioavailability in Sprague-Dawley rat. The conditions noted are these: in vivo. Format: ADME, organism-based. The essentials: as §1
Data set [7] is described as follows: Half life in Sprague-Dawley rat at 1 mg/kg. Format: ADME, organism-based. More on the design: dose 1 mg/kg. The following applies: in vivo. Summed up:
as §1

Data set [8] is described as follows: Clearance in Sprague-Dawley rat at 1 mg/kg. The following applies: in vivo. Format: ADME, organism-based. More on the design: dose 1 mg/kg.
Data set [9] can be described thus: Cmax in Sprague-Dawley rat at 1 mg/kg. Format: ADME, organism-based. The conditions noted are these: in vivo. More on the design: dose 1 mg/kg. Summed up: as §1
Data set [10] can be described thus: Volume of distribution in Sprague-Dawley rat at 1 mg/kg. Also noted: dose 1 mg/kg. Format: ADME, organism-based. The conditions noted are these: in vivo, read-out: Vdss.
Data set [11] in a line: Oral bioavailability in rhesus macaque. The conditions noted are these: rhesus monkey, in vivo. Format: ADME, organism-based, Macaca mulatta.
A short description of data set [12]: Half life in rhesus macaque. Format: ADME, organism-based, Macaca mulatta. The following applies: rhesus monkey, in vivo.
Data set [13] in a line: Clearance in rhesus macaque. Format: ADME, organism-based, Macaca mulatta. The following applies: rhesus monkey, in vivo.
Data set [14] can be described thus: Volume of distribution in rhesus macaque. Format: ADME, organism-based, Macaca mulatta. The conditions noted are these: rhesus monkey, in vivo; read-out: Vdss.
Another data set has as its system Mus musculus. The experiment in a line: Inhibition of TNFalpha production in BALB/c mouse at 0.3 mg/kg up to 24hrs. Format: functional. The essentials:
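Female Balb/c mice aged 12–16 weeks were given compound orally in 0.5% methylcellulose 22.5 h before LPS challenge. They were sacrificed 1.5 h after challenge, and plasma TNF-a was measured by ELISA.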

Data set [15] deals with Rattus norvegicus. The experiment in a line: Inhibition of TNF-alpha production in rat LPS challenge model at 1 mg/kg, po after 24 hrs. Format: functional.
Data set [16] concerns Rattus norvegicus. The experiment in a line: Inhibition of paw swelling in AIA Lewis rat at 0.1 mg/kg, po after 21 days. Format: functional. The following applies: 504 h. Summed up:
(§2)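 Seven-week-old female Lewis rats had adjuvant injected into the left hind paw on day 0. Disease developed over 12 days, then rats were dosed orally at 0.1, 0.3, 1 or 3 mpk once daily for ten days. On days 0, 12 and 21 they were weighed, paw volumes measured and radiographs taken. Swelling of the secondary paw was scored.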

In data set [17] the test system is Rattus norvegicus. The data set can be described thus: Inhibition of paw swelling in AIA Lewis rat at 0.3 mg/kg, po after 21 days. The following applies: 504 h. Format: functional. The essentials:
as §2

Data set [18] has as its system Rattus norvegicus. The data set can be described thus: Inhibition of paw swelling in AIA Lewis rat at 1 mg/kg, po after 21 days. The conditions noted are these: 504 h. Format: functional. Summed up: as §2
In data set [19] the test system is Rattus norvegicus. The experiment in a line: Inhibition of paw swelling in AIA Lewis rat at 3 mg/kg, po after 21 days. Format: functional. The following applies: 504 h. Summed up:
as §2

For data set [20], the species on record is Rattus norvegicus. The experiment in a line: Inhibition of paw swelling in AIA Lewis rat after 21 days. Format: functional. The conditions noted are these: 504 h. Summed up:
as §2

Data set [21] has as its system Rattus norvegicus. The data set can be described thus: Inhibition of TNFalpha production in rat LPS challenge model at 0.1 mg/kg, po after 24 hrs. Format: functional.
The test system of data set [22] is Rattus norvegicus. The data set can be described thus: Inhibition of TNF-alpha production in rat LPS challenge model at 0.3 mg/kg, po after 24 hrs. Format: functional.
Data set [23] relates to Rattus norvegicus. The data set can be described thus: Inhibition of TNFalpha production in rat LPS challenge model at 3 mg/kg, po after 6 hrs. Format: functional.
The subject of data set [24] is Rattus norvegicus. The experiment in a line: Inhibition of TNFalpha production in rat LPS challenge model at 3 mg/kg, po after 16 hrs. Format: functional.
Data set [25] is described as follows: Half life in rat. Format: ADME, organism-based. The conditions noted are these: in vivo. The essentials:
as §1

Data set [26] is described as follows: Oral bioavailability in rat. Format: ADME, organism-based. The conditions noted are these: in vivo. Summed up:
as §1

Data set [27] can be described thus: Cmax in rat. Format: ADME, organism-based. The following applies: in vivo. The essentials:
as §1

The structures appear in SMILES notation.

One may read the IC50 as the concentration that inhibits the measured activity by half. Regarding `O=c1ccc2c(-c3ccc(F)cc3F)nccc2n1-c1c(F)cccc1F`, the IC50 with THP-1 was determined as 7 nM; in the data set with Blood, 145 nM.

In general, bioavailability refers to the share of a dose that reaches the circulation, judged against a reference dose that is usually intravenous. What is called Cmax is the maximum level reached in the sampled fluid or tissue. For orientation: half-life means how long it takes for the measured level to halve. In data set [1], `O=c1ccc2c(-c3ccc(F)cc3F)[n+]([O-])ccc2n1-c1c(Cl)cccc1Cl` had a bioavailability of 98%. For the same compound, the peak level in data set [2] (Cmax) was 3.5 µM. Further, 200 nM corresponded to half-maximal inhibition in the data set on THP-1 (IC50). Also, in the data set with Rattus norvegicus [3], the inhibition in vivo at 3 mg/kg was found to be 80%. This compound had a half-life in [4] of 9.9 h.

As for `O=c1ccc2c(-c3ccc(F)cc3F)nccc2n1-c1ccccc1Cl`, the figures for the concentration for half-maximal inhibition (IC50) in the data set on THP-1 and in the data set with Blood were 40.5 nM and 86.1 nM, respectively.

As for `CNc1cc2c(ccc(=O)n2-c2c(F)cccc2F)c(-c2ccc(F)cc2F)n1`, the values for the 50% inhibitory concentration (IC50) in the data set with THP-1 and in the data set on Blood were 7.3 nM and 73 nM, respectively.

`O=c1ccc2c(-c3ccc(F)cc3F)nc(O)cc2n1-c1c(F)cccc1F`: the 50% inhibitory concentration (IC50) is 4.5 nM with THP-1 and 121 nM in the data set on Blood. The compound also returned an Activity with Rattus norvegicus [5] of 70%.

What is called clearance is the volume of plasma or blood freed of the substance per unit of time. A word on the ED50: it is the midpoint of the dose-response relation. In the case of `Nc1cc2c(ccc(=O)n2-c2c(F)cccc2F)c(-c2ccc(F)cc2F)n1`, the results for the IC50 with THP-1 and with Blood were 0.69 nM and 34 nM, respectively. Moreover, the bioavailability turned out to be 68% in [6] and 22% in data set [11]. Also, the half-life in data set [7] is 6.5 h; in [12], 11.6 h. Besides, the values for the clearance in [8] and in [13] were 1.6 mL/min/kg and 1.3 mL/min/kg, respectively. The same compound displayed a maximum concentration (Cmax) in [9] of 3.5 µM. The Vd in [10] and in [14] was 0.9 L/kg each time. The figures for the inhibition in vivo at 0.3 mg/kg in the data set on Mus musculus, in the data set with Rattus norvegicus [17] and with Rattus norvegicus [22] were above 90%, 54% and 75%, respectively. Further, the inhibition in vivo at 1 mg/kg in the data set with Rattus norvegicus [15] came to 79%; with Rattus norvegicus [15] (read-out: Inhibition), 79%; with Rattus norvegicus [18], 65%. Moreover, the results for the inhibition in vivo at 0.1 mg/kg in the data set on Rattus norvegicus [16] and with Rattus norvegicus [21] were 38% and 53%, respectively. For the same compound, the inhibition in vivo at 3 mg/kg in the data set with Rattus norvegicus [19] came out at 80%; with Rattus norvegicus [23] it was 97%; in the data set on Rattus norvegicus [24] it was 95%; in the data set with Rattus norvegicus [3], 92%. In the data set filed under Rattus norvegicus [20], this compound displayed a 50% effective dose (ED50) of 0.22 mg/kg.

Take `O=c1ccc2c(-c3ccc(F)cc3F)nccc2n1-c1c(Cl)cccc1Cl`: the half-life in data set [25] is 2 h. The IC50 with THP-1 amounted to 6.6 nM; in the data set with Blood, 101 nM. The bioavailability in data set [26] is 57%. In addition, in data set [27], the maximum concentration (Cmax) came out at 1 µM. For the same compound, the inhibition in vivo at 3 mg/kg with Rattus norvegicus [23] worked out at 61%; in the data set on Rattus norvegicus [24], 37%; in the data set on Rattus norvegicus [3], 27%.

(Values after ChEMBL document CHEMBL1137291, “p38 MAP kinase inhibitors. Part 5: discovery of an orally bio-available and highly efficacious compound based on the 7-amino-naphthyridone scaffold” (Bioorg Med Chem Lett, 2006).)
